Source: ChEMBL document CHEMBL4689842, “EUbOPEN Chemogenomics Library wave 1” (2021)

Assays:
Type in all cases: toxicity, cell-based
HEK-293T = assay: Incucyte cell viability with HEK293T; settings: human, 10 µM, compound concentration 10 uM; note: filed as whole numbers so only -1 and 0 and 1 occur
Fibroblast [1] = assay: Incucyte cell viability with human fibroblast; settings: 10 µM, compound concentration 10 uM; note: filed as whole numbers so only -1 and 0 and 1 occur
U2OS = assay: Incucyte cell viability with U2OS; settings: human, 10 µM, compound concentration 10 uM; note: filed as whole numbers so only -1 and 0 and 1 occur
Fibroblast [2] = assay: Multiplex assay against human fibroblast
In short: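 Live cells were stained at seeding with Hoechst33342, BioTracker Green Microtubule Cytoskeleton Dye, MitoTracker Red and Annexin V Alexa Fluor 680. Following compound addition, they were imaged on a CQ1 microscope at 37°C and 5% CO2 and gated by CellPathfinder machine learning into Hoechst high-intensity objects or normal cells, with normal cells split into healthy, pyknosed or fragmented nuclei and pyknosed cells into mitotic or apoptotic. Tubulin, mitochondrial-mass and membrane-permeability phenotypes are per cents of healthy-nucleus cells.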

[3] = 6 h, replicate number 1, timepoint 6 hours
[4] = 12 h, replicate number 1, timepoint 12 hours
[5] = 18 h, replicate number 1, timepoint 18 hours
[6] = 24 h, replicate number 1, timepoint 24 hours
[7] = 12 h, 1 µM, compound concentration 1 uM, replicate 1
[8] = 12 h, 1 µM, compound concentration 1 uM, replicate 2
[9] = 12 h, 10 µM, compound concentration 10 uM, replicate 1
[10] = 12 h, 10 µM, compound concentration 10 uM, replicate 2
[11] = 24 h, 1 µM, compound concentration 1 uM, replicate 1
[12] = 24 h, 1 µM, compound concentration 1 uM, replicate 2
[13] = 24 h, 10 µM, compound concentration 10 uM, replicate 1
[14] = 24 h, 10 µM, compound concentration 10 uM, replicate 2
[15] = 48 h, 1 µM, compound concentration 1 uM, replicate 1
[16] = 48 h, 1 µM, compound concentration 1 uM, replicate 2
[17] = 48 h, 10 µM, compound concentration 10 uM, replicate 1
[18] = 48 h, 10 µM, compound concentration 10 uM, replicate 2

Cc1c(P(=S)(c2ccccc2)c2ccccc2)n2ccccc2[n+]1C/C=C/c1ccccc1.[Br-]
Growth Rate (HEK-293T; 0 h, replicate number 2, timepoint 0 hours): 1 | Growth Rate (HEK-293T; [3]): 0 | Growth Rate (HEK-293T; [4]): 0 | Growth Rate (HEK-293T; [5]): 0 | Growth Rate (HEK-293T; [6]): 0 | Growth Rate (Fibroblast [1]; 0 h, replicate number 1, timepoint 0 hours): 0 | Growth Rate (Fibroblast [1]; [3]): 0 | Growth Rate (Fibroblast [1]; [4]): 0 | Growth Rate (Fibroblast [1]; [5]): 0 | Growth Rate (Fibroblast [1]; [6]): 0 | Growth Rate (U2OS; [3]): 0 | Growth Rate (U2OS; [4]): 0 | Growth Rate (U2OS; [5]): 0 | Growth Rate (U2OS; [6]): 0 | Population Apoptotic (%) (Fibroblast [2]; [7]): 63% | Population Fragmented Nuclei (%) (Fibroblast [2]; [7]): 26% | Population Healthy Nuclei (%) (Fibroblast [2]; [7]): 43% | Population Hoechst High Intensity Objects (%) (Fibroblast [2]; [7]): 7% | Population Membrane Permeable-Phenotype (%) (Fibroblast [2]; [7]): 7% | Population Mitochondria Different-Phenotype (%) (Fibroblast [2]; [7]): 28% | Population Mitotic Cells (%) (Fibroblast [2]; [7]): 36% | Population Normal (%) (Fibroblast [2]; [7]): 92% | Population Pyknosed Nuclei (%) (Fibroblast [2]; [7]): 30% | Population Tubulin-Different-Phenotype (%) (Fibroblast [2]; [7]): 60% | Total Cell Count (Fibroblast [2]; [7]): 177 | Population Apoptotic (%) (Fibroblast [2]; [8]): 75% | Population Fragmented Nuclei (%) (Fibroblast [2]; [8]): 50% | Population Healthy Nuclei (%) (Fibroblast [2]; [8]): 45% | Population Hoechst High Intensity Objects (%) (Fibroblast [2]; [8]): 22% | Population Membrane Permeable-Phenotype (%) (Fibroblast [2]; [8]): 10% | Population Mitochondria Different-Phenotype (%) (Fibroblast [2]; [8]): 50% | Population Mitotic Cells (%) (Fibroblast [2]; [8]): 25% | Population Normal (%) (Fibroblast [2]; [8]): 77% | Population Pyknosed Nuclei (%) (Fibroblast [2]; [8]): 4% | Population Tubulin-Different-Phenotype (%) (Fibroblast [2]; [8]): 31% | Total Cell Count (Fibroblast [2]; [8]): 93 | Population Apoptotic (%) (Fibroblast [2]; [9]): 73% | Population Fragmented Nuclei (%) (Fibroblast [2]; [9]): 23% | Population Healthy Nuclei (%) (Fibroblast [2]; [9]): 14% | Population Hoechst High Intensity Objects (%) (Fibroblast [2]; [9]): 14% | Population Membrane Permeable-Phenotype (%) (Fibroblast [2]; [9]): 5% | Population Mitochondria Different-Phenotype (%) (Fibroblast [2]; [9]): 64% | Population Mitotic Cells (%) (Fibroblast [2]; [9]): 26% | Population Normal (%) (Fibroblast [2]; [9]): 85% | Population Pyknosed Nuclei (%) (Fibroblast [2]; [9]): 62% | Population Tubulin-Different-Phenotype (%) (Fibroblast [2]; [9]): 88% | Total Cell Count (Fibroblast [2]; [9]): 137 | Population Apoptotic (%) (Fibroblast [2]; [10]): 94% | Population Fragmented Nuclei (%) (Fibroblast [2]; [10]): 21% | Population Healthy Nuclei (%) (Fibroblast [2]; [10]): 10% | Population Hoechst High Intensity Objects (%) (Fibroblast [2]; [10]): 8% | Population Membrane Permeable-Phenotype (%) (Fibroblast [2]; [10]): 83% | Population Mitochondria Different-Phenotype (%) (Fibroblast [2]; [10]): 83% | Population Mitotic Cells (%) (Fibroblast [2]; [10]): 5% | Population Normal (%) (Fibroblast [2]; [10]): 91% | Population Pyknosed Nuclei (%) (Fibroblast [2]; [10]): 68% | Population Tubulin-Different-Phenotype (%) (Fibroblast [2]; [10]): 83% | Total Cell Count (Fibroblast [2]; [10]): 108 | Population Apoptotic (%) (Fibroblast [2]; [11]): 70% | Population Fragmented Nuclei (%) (Fibroblast [2]; [11]): 22% | Population Healthy Nuclei (%) (Fibroblast [2]; [11]): 58% | Population Hoechst High Intensity Objects (%) (Fibroblast [2]; [11]): 9% | Population Membrane Permeable-Phenotype (%) (Fibroblast [2]; [11]): 5% | Population Mitochondria Different-Phenotype (%) (Fibroblast [2]; [11]): 40% | Population Mitotic Cells (%) (Fibroblast [2]; [11]): 29% | Population Normal (%) (Fibroblast [2]; [11]): 90% | Population Pyknosed Nuclei (%) (Fibroblast [2]; [11]): 19% | Population Tubulin-Different-Phenotype (%) (Fibroblast [2]; [11]): 59% | Total Cell Count (Fibroblast [2]; [11]): 181 | Population Apoptotic (%) (Fibroblast [2]; [12]): 75% | Population Fragmented Nuclei (%) (Fibroblast [2]; [12]): 55% | Population Healthy Nuclei (%) (Fibroblast [2]; [12]): 40% | Population Hoechst High Intensity Objects (%) (Fibroblast [2]; [12]): 33% | Population Membrane Permeable-Phenotype (%) (Fibroblast [2]; [12]): 9% | Population Mitochondria Different-Phenotype (%) (Fibroblast [2]; [12]): 31% | Population Mitotic Cells (%) (Fibroblast [2]; [12]): 25% | Population Normal (%) (Fibroblast [2]; [12]): 66% | Population Pyknosed Nuclei (%) (Fibroblast [2]; [12]): 3% | Population Tubulin-Different-Phenotype (%) (Fibroblast [2]; [12]): 15% | Total Cell Count (Fibroblast [2]; [12]): 124 | Population Apoptotic (%) (Fibroblast [2]; [13]): 85% | Population Fragmented Nuclei (%) (Fibroblast [2]; [13]): 17% | Population Healthy Nuclei (%) (Fibroblast [2]; [13]): 10% | Population Hoechst High Intensity Objects (%) (Fibroblast [2]; [13]): 18% | Population Membrane Permeable-Phenotype (%) (Fibroblast [2]; [13]): 8% | Population Mitochondria Different-Phenotype (%) (Fibroblast [2]; [13]): 83% | Population Mitotic Cells (%) (Fibroblast [2]; [13]): 14% | Population Normal (%) (Fibroblast [2]; [13]): 81% | Population Pyknosed Nuclei (%) (Fibroblast [2]; [13]): 71% | Population Tubulin-Different-Phenotype (%) (Fibroblast [2]; [13]): 75% | Total Cell Count (Fibroblast [2]; [13]): 138 | Population Apoptotic (%) (Fibroblast [2]; [14]): 100% | Population Fragmented Nuclei (%) (Fibroblast [2]; [14]): 23% | Population Healthy Nuclei (%) (Fibroblast [2]; [14]): 38% | Population Hoechst High Intensity Objects (%) (Fibroblast [2]; [14]): 26% | Population Membrane Permeable-Phenotype (%) (Fibroblast [2]; [14]): 81% | Population Mitochondria Different-Phenotype (%) (Fibroblast [2]; [14]): 81% | Population Mitotic Cells (%) (Fibroblast [2]; [14]): 0% | Population Normal (%) (Fibroblast [2]; [14]): 73% | Population Pyknosed Nuclei (%) (Fibroblast [2]; [14]): 38% | Population Tubulin-Different-Phenotype (%) (Fibroblast [2]; [14]): 81% | Total Cell Count (Fibroblast [2]; [14]): 163 | Population Apoptotic (%) (Fibroblast [2]; [15]): 60% | Population Fragmented Nuclei (%) (Fibroblast [2]; [15]): 33% | Population Healthy Nuclei (%) (Fibroblast [2]; [15]): 54% | Population Hoechst High Intensity Objects (%) (Fibroblast [2]; [15]): 12% | Population Membrane Permeable-Phenotype (%) (Fibroblast [2]; [15]): 6% | Population Mitochondria Different-Phenotype (%) (Fibroblast [2]; [15]): 42% | Population Mitotic Cells (%) (Fibroblast [2]; [15]): 40% | Population Normal (%) (Fibroblast [2]; [15]): 87% | Population Pyknosed Nuclei (%) (Fibroblast [2]; [15]): 11% | Population Tubulin-Different-Phenotype (%) (Fibroblast [2]; [15]): 64% | Total Cell Count (Fibroblast [2]; [15]): 191 | Population Apoptotic (%) (Fibroblast [2]; [16]): 100% | Population Fragmented Nuclei (%) (Fibroblast [2]; [16]): 29% | Population Healthy Nuclei (%) (Fibroblast [2]; [16]): 70% | Population Hoechst High Intensity Objects (%) (Fibroblast [2]; [16]): 10% | Population Membrane Permeable-Phenotype (%) (Fibroblast [2]; [16]): 2% | Population Mitochondria Different-Phenotype (%) (Fibroblast [2]; [16]): 48% | Population Mitotic Cells (%) (Fibroblast [2]; [16]): 0% | Population Normal (%) (Fibroblast [2]; [16]): 89% | Population Pyknosed Nuclei (%) (Fibroblast [2]; [16]): 0% | Population Tubulin-Different-Phenotype (%) (Fibroblast [2]; [16]): 72% | Total Cell Count (Fibroblast [2]; [16]): 123 | Population Apoptotic (%) (Fibroblast [2]; [17]): 92% | Population Fragmented Nuclei (%) (Fibroblast [2]; [17]): 36% | Population Healthy Nuclei (%) (Fibroblast [2]; [17]): 21% | Population Membrane Permeable-Phenotype (%) (Fibroblast [2]; [17]): 0% | Population Mitochondria Different-Phenotype (%) (Fibroblast [2]; [17]): 85% | Population Mitotic Cells (%) (Fibroblast [2]; [17]): 7% | Population Pyknosed Nuclei (%) (Fibroblast [2]; [17]): 42% | Population Tubulin-Different-Phenotype (%) (Fibroblast [2]; [17]): 95% | Total Cell Count (Fibroblast [2]; [17]): 141 | Population Apoptotic (%) (Fibroblast [2]; [18]): 84% | Population Fragmented Nuclei (%) (Fibroblast [2]; [18]): 52% | Population Healthy Nuclei (%) (Fibroblast [2]; [18]): 18% | Population Hoechst High Intensity Objects (%) (Fibroblast [2]; [18]): 32% | Population Membrane Permeable-Phenotype (%) (Fibroblast [2]; [18]): 25% | Population Mitochondria Different-Phenotype (%) (Fibroblast [2]; [18]): 75% | Population Mitotic Cells (%) (Fibroblast [2]; [18]): 15% | Population Normal (%) (Fibroblast [2]; [18]): 67% | Population Pyknosed Nuclei (%) (Fibroblast [2]; [18]): 29% | Population Tubulin-Different-Phenotype (%) (Fibroblast [2]; [18]): 100% | Total Cell Count (Fibroblast [2]; [18]): 65
